For data set [1], the system named is Raji. Kind of data set: Inhibition of 12-O-tetradecanoylphorbol-13-acetate-induced EBV-early antigen activation in human Raji cells at 1 molar ratio after 48 hrs relative to TPA. It counts as cell-based. Further details: scale not given: the % may be the effect or the level left. Conditions: human gammaherpesvirus 4. An outline of the steps: (§1)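 Raji indicator cells kept 48 h at 37° in 1 ml medium with n-butyric acid (4 mM, co-inducer), TPA (20 ng/ml, […]) and test compound in DMSO, dosed as mol ratio to TPA. EA-positive cells were found by indirect immunofluorescence on smears with high-titer EBV-positive NPC patient sera. At least 500 cells counted per assay, repeated twice. Induction is expressed relative to the butyric acid+TPA positive control (100%).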

Data set [2] has as its system Raji. Description: Inhibition of 12-O-tetradecanoylphorbol-13-acetate-induced EBV-early antigen activation in human Raji cells at 1000 molar ratio after 48 hrs relative to TPA. It counts as cell-based. Further details: scale not given: the % may be the effect or the level left. Conditions: human gammaherpesvirus 4. An outline of the steps:
as §1

Data set [3] in a line: Cytotoxicity against human Raji cells assessed as cell viability at 500 molar ratio. It counts as cell-based. Conditions: read-out: Activity. An outline of the steps: (§2)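 Raji cell viability read in the same EBV-EA run: 48 h at 37° with n-butyric acid (4 mM) and TPA ([…]) plus test compound in DMSO, dosed as mol ratio to TPA. Viability is given alongside the relative EA activation values.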

Data set [4] deals with Raji. Kind of data set: Inhibition of 12-O-tetradecanoylphorbol-13-acetate-induced EBV-early antigen activation in human Raji cells at 500 molar ratio after 48 hrs relative to TPA. It counts as cell-based. On the set-up: scale not given: the % may be the effect or the level left. Conditions: human gammaherpesvirus 4. In a few lines: as §1
Data set [5] concerns Raji. Description: Inhibition of 12-O-tetradecanoylphorbol-13-acetate-induced EBV-early antigen activation in human Raji cells at 100 molar ratio after 48 hrs relative to TPA. It counts as cell-based. Further details: scale not given: the % may be the effect or the level left. Conditions: human gammaherpesvirus 4. An outline of the steps: as §1
Data set [6] is described as follows: Cytotoxicity against human Raji cells assessed as cell viability at 10 molar ratio. It counts as cell-based. Conditions: read-out: Activity. In a few lines:
as §2

Data set [7] can be described thus: Cytotoxicity against human Raji cells assessed as cell viability at 1000 molar ratio. It counts as cell-based. Conditions: read-out: Activity. In a few lines:
as §2

A short description of data set [8]: Cytotoxicity against human Raji cells assessed as cell viability at 1 molar ratio. Conditions: read-out: Activity. It counts as cell-based. In a few lines:
as §2

In data set [9] the test system is Raji. Kind of data set: Inhibition of 12-O-tetradecanoylphorbol-13-acetate-induced EBV-early antigen activation in human Raji cells at 10 molar ratio after 48 hrs relative to TPA. It counts as cell-based. On the set-up: scale not given: the % may be the effect or the level left. Conditions: human gammaherpesvirus 4. In a few lines:
as §1

Data set [10] can be described thus: Cytotoxicity against human Raji cells assessed as cell viability at 100 molar ratio. It counts as cell-based. Conditions: read-out: Activity. An outline of the steps:
as §2

The next data set relates to Mus musculus. Description: Inhibition of DMBA-induced/TPA-promoted carcinogenesis in ICR mouse assessed as reduction of skin papillomas per mouse at 85 nmol administered twice weekly after 1 week of initiation measured after 20 weeks. It counts as functional. On the set-up: scale not given: the % may be the effect or the level left. In a few lines:
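Female ICR mice, 7 weeks old, 15 per group, had shaved backs. They were initiated with DMBA (100 µg, […]) in Me2CO, then promoted from 1 week later with TPA (1 µg, […]) in Me2CO twice weekly, with test agent given with TPA. Papilloma incidence and average papillomas per mouse were scored against the TPA-alone control.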

Turning to `C=CCc1ccc(O)c(-c2cc(CC=C)cc(C3C=C(C)CC[C@@H]3C(C)C)c2O)c1` (stereo partly specified) [MONOTERPENYL MAGNOLOL], the Activity in the data set with Raji [1] came to 100%; in the data set on Raji [2] it was 11.6%; in the data set with Raji [4], 20.9%; in the data set on Raji [5], 82.6%; in the data set on Raji [9], 100%. Also, the viability at 500 molar ratio in data set [3] is more than 80%. The viability at 10 molar ratio in data set [6] was more than 80%. Moreover, the viability at 1000 molar ratio in [7] stood at 60%. Also, the viability at 1 molar ratio in data set [8] was more than 80%. Moreover, the viability at 100 molar ratio in data set [10] was more than 80%.

As to `C=CCc1ccc(O)c(-c2cc(CC=C)ccc2O)c1` [MAGNOLOL], the Activity with Mus musculus stood at 40%; in the data set on Raji [1], 94.4%; in the data set on Raji [2], 0%; in the data set with Raji [4], 0%; in the data set with Raji [5] it was 31.2%; with Raji [9], 56.9%. The viability at 500 molar ratio in data set [3] is more than 80%. Moreover, in [6], the viability at 10 molar ratio was more than 80%. In data set [7], the viability at 1000 molar ratio is 70%. Further, the viability at 1 molar ratio in data set [8] is more than 80%. The viability at 100 molar ratio in [10] is more than 80%.

On to `C=CCc1ccc(O)c(-c2ccc(O)c(CC=C)c2)c1` [HONOKIOL], for which the Activity in the data set on Raji [1] stood at 100%; in the data set on Raji [2], 0%; in the data set on Raji [4], 18.5%; in the data set with Raji [5], 69.4%; in the data set on Raji [9] it was 90.1%. Further, the viability at 500 molar ratio in data set [3] was more than 80%. Further, the viability at 10 molar ratio in [6] was more than 80%. The viability at 1000 molar ratio in data set [7] was 60%. Moreover, the viability at 1 molar ratio in [8] is more than 80%. Moreover, in [10], the viability at 100 molar ratio was more than 80%.

Take `CC1=CC[C@H](C(C)C)C=C1` [ALPHA-PHELLANDRENE]: the Activity came out at 100% in the data set with Raji [1]; 78.5% with Raji [2]; 93.7% in the data set with Raji [4]; 100% in the data set on Raji [5]; 100% with Raji [9]. For the same molecule, the viability at 500 molar ratio in [3] was more than 80%. For the same molecule, the viability at 10 molar ratio in data set [6] was more than 80%. Also, the viability at 1000 molar ratio in data set [7] was more than 80%. Further, the viability at 1 molar ratio in [8] was more than 80%. In addition, the viability at 100 molar ratio in data set [10] was more than 80%.

As to `C=C1CCC[C@]2(C)CC[C@@H](C(C)(C)O)C[C@@H]12` [BETA-EUDESMOL], the Activity in the data set with Raji [1] turned out to be 100%; in the data set on Raji [2], 40.1%; with Raji [4], 68.9%; with Raji [5], 83.8%; in the data set with Raji [9] it was 100%. The viability at 500 molar ratio in [3] is more than 80%. The viability at 10 molar ratio in [6] is more than 80%. The viability at 1000 molar ratio in data set [7] is more than 80%. Moreover, the viability at 1 molar ratio in [8] was more than 80%. Further, the viability at 100 molar ratio in data set [10] is more than 80%.

Values taken from ChEMBL document CHEMBL1158958, “Studies on inhibitors of skin tumor promotion, IX. Neolignans from Magnolia officinalis” (J Nat Prod, 1991).
